Data from ChEMBL document CHEMBL3286234, “Synthesis, Characterization, and in Vitro Evaluation of a New TSPO-Selective Bifunctional Chelate Ligand” (ACS Med Chem Lett, 2014).
Calls of active or inactive are those of the source. The calls are words filed in the database; no cut-off is given here.

Key:
[1] = Induction of double strand breaks in supercoiled pET plasmid DNA (unknown origin) at 0.5 to 10 uM pretreated for 2 hrs by agarose gel electrophoresis in presence of CuCl2 and GSH
In short: (§1)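 Compound preincubated 2 h with CuCl2 (5 equiv) and GSH (50 equiv), then reacted with pET plasmid DNA for 1 h at 37 °C at 0.5, 1, 2 or 10 μM. Forms I, II and III resolved on 1% agarose gel stained with ethidium bromide. Controls were untreated DNA and CuCl2 plus GSH alone.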

C6 [2] = assay: Cell cycle arrest in rat C6 cells assessed as proportion of cells at G2/M phase at 0.3 uM after 72 hrs by propidium iodide staining based flow cytometry (reference value: 28.02%); type: functional
C6 [3] = assay: Cytotoxicity against rat C6 cells overexpressing TSPO assessed as inhibition of cell viability after 72 hrs by MTT assay; type: functional, cell-based; settings: C6, 72 h
In short: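 Cells exposed to drug over 0.05 to 100 μM at 37 °C for 72 h; IC50 reported.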

[4] = Induction of double strand breaks in supercoiled pET plasmid DNA (unknown origin) at 10 uM pretreated for 2 hrs by agarose gel electrophoresis in absence of CuCl2
In short: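 Compound at 10 μM, without CuCl2, incubated with pET plasmid DNA. Supercoiled, open circular and linear forms resolved on 1% agarose gel stained with ethidium bromide.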

Translocator protein = Translocator protein (Rattus norvegicus, UniProt P16257); assay: Displacement of [3H]PK11195 from TSPO in rat C6 cell membrane after 90 mins by radioligand binding assay; type: cell membranes
In short: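 Affinity for TSPO was measured on membrane extracts of C6 glioma cells and reported as Ki (nM).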

C6 [5] = assay: Cell cycle arrest in rat C6 cells assessed as proportion of cells at S phase at 0.3 uM after 72 hrs by propidium iodide staining based flow cytometry (reference value: 11.15%); type: functional
[6] = Induction of single strand breaks in supercoiled pET plasmid DNA (unknown origin) at 0.5 to 10 uM pretreated for 2 hrs by agarose gel electrophoresis in presence of CuCl2 and GSH; in short: as §1
C6 [7] = assay: Antiproliferative activity in rat C6 cells assessed as proportion of cells with depolarized mitochondrial membrane potential at 10 uM after 24 hrs by JC-1 staining based flow cytometry (reference value: 0.21%); type: functional
C6 [8] = assay: Cell cycle arrest in rat C6 cells assessed as proportion of cells at G0/G1 phase at 0.3 uM after 72 hrs by propidium iodide staining based flow cytometry (reference value: 54.94%); type: functional
A2780cisR [9] = assay: Cytotoxicity against human A2780cisR cells assessed as inhibition of cell viability after 72 hrs by MTT assay; type: functional, cell-based
In short: (§2)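 Cells treated across 0.05 to 100 μM and incubated 72 h at 37 °C; IC50 in μM.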

A2780 = assay: Cytotoxicity against cisplatin-sensitive human A2780 cells assessed as inhibition of cell viability after 72 hrs by MTT assay; type: functional, cell-based; settings: A2780, 72 h; in short: as §2
A2780cisR [10] = assay: Resistance factor, ratio of IC50 for human A2780cisR cells to IC50 for cisplatin-sensitive human A2780 cells; type: functional
C6 [11] = assay: Induction of mitochondrial and nuclear structure modification in rat C6 cells assessed as fragmented nuclei and mitochondria at 10 uM after 24 hrs by MitoTracker Red/DAPI staining based fluorescence microscopy; type: functional, cell-based
In short: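 C6 glioma cells exposed at 10 μM for 24 h, then stained with MitoTracker Red for mitochondria and DAPI for nuclei. Morphology assessed with a digital imaging system. Untreated cells served as control.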

C6 [12] = assay: Cell cycle arrest in rat C6 cells at 10 uM after 24 hrs by propidium iodide staining based flow cytometry; type: functional
In short: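 C6 glioma cells exposed to 10 μM for 24 h, then cell cycle histograms recorded by flow cytometry. Untreated cells served as control.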

C6 [13] = assay: Cell cycle arrest in rat C6 cells assessed as proportion of cells at sub-G1 phase at 0.3 uM after 72 hrs by propidium iodide staining based flow cytometry (reference value: 5.89%); type: functional
[14] = Induction of double strand breaks in supercoiled pET plasmid DNA (unknown origin) at 10 uM pretreated for 2 hrs by agarose gel electrophoresis in presence of CuCl2 and GSH
In short: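 Ligand (0.5, 1, 2 or 10 μM) preincubated 2 h with CuCl2 (5 equiv) and GSH (50 equiv), then reacted with pET plasmid for 1 h at 37 °C. Products separated on 1% agarose gel stained with ethidium bromide and scored as supercoiled (I), open circular (II) and linear (III) forms.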

Sequence of Translocator protein (P16257 whole entry, looked up): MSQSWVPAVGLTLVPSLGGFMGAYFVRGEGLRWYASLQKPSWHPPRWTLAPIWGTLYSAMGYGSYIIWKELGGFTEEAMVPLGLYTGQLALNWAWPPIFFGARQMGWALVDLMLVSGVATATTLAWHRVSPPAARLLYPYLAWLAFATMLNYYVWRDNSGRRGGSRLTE

| Structure (SMILES) | Activity [1] | Activity (C6 [2]) | IC50 (C6 [3]) | Activity [4] | Ki (Translocator protein) | Activity (C6 [5]) | Activity [6] | Activity (C6 [7]) | Activity (C6 [8]) | IC50 (A2780cisR [9]) | IC50 (A2780) | Ratio IC50 (A2780cisR [10]) | Activity (C6 [11]) | Activity (C6 [12]) | Activity (C6 [13]) | Activity [14] |
| --- | --- | --- | --- | --- | --- | --- | --- | --- | --- | --- | --- | --- | --- | --- | --- | --- |
| CCCN(CCC)C(=O)Cc1c(-c2ccc(Cl)cc2)nc2c(NC(=O)CN(Cc3ccccn3)Cc3ccccn3)cccn12 | Active | 28.69% | 0.27 µM | inactive | 0.239 µM | 13.18% | inactive | 2.47% | 49.07% | 9.21 µM | 9.02 µM | 1.02 | Active | inactive | 9.06% | – |
| CCCN(CCC)C(=O)Cc1c(-c2ccc(Cl)cc2)nc2c(N)cccn12 | – | – | 19.7 µM | – | 0.0016 µM | – | – | – | – | – | – | – | – | – | – | inactive |
